ChEMBL document CHEMBL1124947, “Cationic antiprotozoal drugs. Trypanocidal activity of 2-(4'-formylphenyl)imidazo[1,2-a]pyridinium guanylhydrazones and related derivatives of quaternary heteroaromatic compounds” (J Med Chem, 1990)

Tests used:
Assay type in all cases: functional
Mus musculus [1] = experiment: Trypanocidal Activity at I.C.E. value 0.74 when administered subcutaneously.
Method in brief: (§1)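 Mice, in groups of five per dose, were given a standard inoculum of blood-stage T. rhodesiense that is lethal to all untreated controls, then dosed subcutaneously. Usually 11 dose levels were used (2^n × 0.42 mg/kg).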

Mus musculus [2] = experiment: Trypanocidal Activity at I.C.E. value 0.61 when administered perorally.
Mus musculus [3] = experiment: Trypanocidal Activity at I.C.E. value 0.60 when administered subcutaneously.; method in brief: as §1
Mus musculus [4] = experiment: Trypanocidal Activity at I.C.E. value 0.94 when administered subcutaneously.; method in brief: as §1
Mus musculus [5] = experiment: Trypanocidal Activity at I.C.E. value 0.63 when administered perorally.
Mus musculus [6] = experiment: Trypanocidal Activity at I.C.E. value 0.56 when administered perorally.
[7] = tested on: Trypanosoma brucei rhodesiense; experiment: In Vitro measurement of inhibition of Leucine uptake in cell culture of Trypanosoma rhodesiense.; details: read-out: ID50 (the source's name)
Method in brief: (§2)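 Trypanosomes harvested from infected rats, cultured 3 h with several concentrations of drug, usually 0.1–100 µg/mL. Radiolabeled L-leucine uptake measured. ID50 is the concentration in µg/mL giving 50% inhibition of incorporation.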

Mus musculus [8] = experiment: Trypanocidal Activity at I.C.E. value 0.57 when administered subcutaneously.; method in brief: as §1
[9] = tested on: Trypanosoma brucei rhodesiense; experiment: In Vitro measurement of inhibition of thymidine uptake in cell culture of Trypanosoma rhodesiense.; details: read-out: ID50 (the source's name)
Method in brief: (§3)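 Parasites harvested from infected rats and incubated 3 h across a drug concentration series, usually 0.1–100 µg/mL. Incorporation of radiolabeled thymidine measured. ID50 is the concentration (µg/mL) producing 50% inhibition.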

Mus musculus [10] = experiment: Trypanocidal Activity at I.C.E. value 0.41 when administered subcutaneously.
Method in brief: (§4)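 Blood-stage T. rhodesiense infection came from a standard inoculum lethal to all untreated mice. Drug was given by subcutaneous injection to groups of five mice. Survival beyond 30 days counted as cure. […] Sub-curative doses scored 0, and data were normalized at each dose.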

Mus musculus [11] = experiment: Trypanocidal Activity at I.C.E. value 0.40 when administered perorally.
Mus musculus [12] = experiment: Trypanocidal Activity at I.C.E. value 0.84 when administered subcutaneously.; method in brief: as §1
Mus musculus [13] = experiment: Trypanocidal Activity at I.C.E. value 0.54 when administered subcutaneously.; method in brief: as §4
Mus musculus [14] = experiment: Trypanocidal Activity at I.C.E. value 0.48 when administered perorally.
Mus musculus [15] = experiment: Trypanocidal Activity at I.C.E. value 0.49 when administered subcutaneously.; method in brief: as §4
Mus musculus [16] = experiment: Trypanocidal Activity at I.C.E. value 0.66 when administered subcutaneously.; method in brief: as §1
Mus musculus [17] = experiment: Trypanocidal Activity at I.C.E. value 0.49 when administered perorally.
Mus musculus [18] = experiment: Trypanocidal Activity at I.C.E. value 0.17 when administered perorally.
Mus musculus [19] = experiment: Trypanocidal Activity at I.C.E. value 0.63 when administered subcutaneously.; method in brief: as §1
Mus musculus [20] = experiment: Trypanocidal Activity at I.C.E. value 0.30 when administered subcutaneously.; method in brief: as §4
Mus musculus [21] = experiment: Trypanocidal Activity at I.C.E. value 0.15 when administered perorally.
Mus musculus [22] = experiment: Trypanocidal Activity at I.C.E. value 0.79 when administered subcutaneously.; method in brief: as §1
[23] = tested on: Trypanosoma brucei rhodesiense; experiment: In Vitro measurement of inhibition of leucine uptake in cell culture of Trypanosoma rhodesiense; details: read-out: ID50 (the source's name); method in brief: as §2
[24] = tested on: Trypanosoma brucei rhodesiense; experiment: In Vitro measurement of inhibition of thymidine uptake in cell culture of Trypanosoma rhodesiense; details: read-out: ID50 (the source's name); method in brief: as §3
Mus musculus [25] = experiment: Trypanocidal Activity at I.C.E. value 0.55 when administered subcutaneously.; method in brief: as §1
Mus musculus [26] = experiment: Trypanocidal Activity at I.C.E. value 0.4 when administered perorally.
Mus musculus [27] = experiment: Trypanocidal Activity at I.C.E. value 0.47 when administered subcutaneously.; method in brief: as §4
Mus musculus [28] = experiment: Trypanocidal Activity at I.C.E. value 0.24 when administered subcutaneously.; method in brief: as §4
Mus musculus [29] = experiment: Trypanocidal Activity at I.C.E. value 0.06 when administered perorally.
Mus musculus [30] = experiment: Trypanocidal Activity at I.C.E. value 0.48 when administered subcutaneously.; method in brief: as §4
Mus musculus [31] = experiment: Trypanocidal Activity at I.C.E. value 0.47 when administered perorally.
Mus musculus [32] = experiment: Trypanocidal Activity at I.C.E. value 0.36 when administered subcutaneously.

## C[n+]1c(/C=C/c2ccc(/C=N/NC(=N)N3CCCC3)cc2)cn2ccccc21.Cc1ccc(S(=O)(=O)O)cc1.Cc1ccc(S(=O)(=O)[O-])cc1
Mus musculus [1]
  CD50: 0.8 mg/kg

## Br.C[n+]1c(COc2ccc(/C=N/NC3=NCCN3)cc2)cn2ccccc21.[Br-]
Mus musculus [2]
  CD50: 6.6 mg/kg
Mus musculus [3]
  CD50: 0.8 mg/kg

## C[n+]1c(-c2ccc(/C=C/C=N/NC(=N)N)cc2)cn2ccccc21.Cc1ccc(S(=O)(=O)O)cc1.Cc1ccc(S(=O)(=O)[O-])cc1
Mus musculus [4]
  CD50: 0.06 mg/kg
Mus musculus [5]
  CD50: 6.6 mg/kg

## Br.C[n+]1c(-c2ccc(/C=N/NC3=NCCN3)cc2)cn2ccccc21.[Br-]
Mus musculus [6]
  CD50: 13 mg/kg
[7]
  IC50: 0.9 µg/mL
Mus musculus [8]
  CD50: 0.8 mg/kg
[9]
  IC50: 0.8 µg/mL

## Br.Cc1ccc2n(c1)cc(/C=C/c1ccc(/C=N/NC3=NCCCN3)cc1)[n+]2C.[Br-]
Mus musculus [10]
  CD50: 1.6 mg/kg

## Br.CC/N=C(\NCC)N/N=C/c1ccc(-c2cn3ccccc3[n+]2C)cc1.[Br-]
Mus musculus [8]
  CD50: 1.6 mg/kg
Mus musculus [11]
  CD50: 53 mg/kg

## Br.Cc1cccc2n1cc(/C=C/c1ccc(/C=N/NC3=NCCCN3)cc1)[n+]2C.[Br-]
Mus musculus [12]
  CD50: 0.4 mg/kg

## Br.CNC(=N)N/N=C/c1ccc(-c2cn3ccccc3[n+]2C)cc1.[Br-]
Mus musculus [10]
  CD50: 0.8 mg/kg
[7]
  IC50: 0.7 µg/mL
[9]
  IC50: 0.5 µg/mL

## Br.Cn1cc[n+](C)c1/C=C/c1ccc(/C=N/NC2=NCCCN2)cc1.[Br-]
Mus musculus [13]
  CD50: 0.8 mg/kg
Mus musculus [5]
  CD50: 6.6 mg/kg

## Br.Cc1cccc2n1cc(COc1ccc(/C=N/NC(=N)N)cc1)[n+]2C.[Br-]
Mus musculus [14]
  CD50: 13 mg/kg
Mus musculus [15]
  CD50: 0.8 mg/kg

## Br.CCNC(=N)N/N=C/c1ccc(/C=C/c2cn3ccccc3[n+]2C)cc1.[Br-]
Mus musculus [16]
  CD50: 0.1 mg/kg

## Br.CCNC(=N)N/N=C/c1ccc(OCc2n(C)c3ccccc3[n+]2C)cc1.[Br-]
Mus musculus [3]
  CD50: 1.6 mg/kg

## Br.Cc1cccc2n1cc(COc1ccc(/C=N/NC(=N)NO)cc1)[n+]2C.[Br-]
Mus musculus [17]
  CD50: 13 mg/kg
Mus musculus [1]
  CD50: 0.8 mg/kg

## CCCCSc1ccc2n(c1)cc(-c1ccc(/C=N/NC(=N)N3CCCC3)cc1)[n+]2C.Cc1ccc(S(=O)(=O)O)cc1.Cc1ccc(S(=O)(=O)[O-])cc1
Mus musculus [18]
  CD50: 212 mg/kg
Mus musculus [19]
  CD50: 3.3 mg/kg

## Br.CC/N=C(\NCC)N/N=C/c1ccc(C[n+]2cn(C)c3ccccc32)cc1.[Br-]
Mus musculus [20]
  CD50: 13 mg/kg
Mus musculus [21]
  CD50: 424 mg/kg

## CC(=O)Nc1ccc2n(c1)cc(-c1ccc(/C=N/NC(=N)N)cc1)[n+]2C.Cc1ccc(S(=O)(=O)O)cc1.Cc1ccc(S(=O)(=O)[O-])cc1
Mus musculus [22]
  CD50: 0.4 mg/kg
[23]
  IC50: > 10 µg/mL
[24]
  IC50: 1.5 µg/mL

## Cc1ccc(S(=O)(=O)O)cc1.Cc1ccc(S(=O)(=O)[O-])cc1.Cc1ccn2cc(-c3ccc(/C=N/NC(=N)N)cc3)[n+](C)c2c1
Mus musculus [25]
  CD50: 1.6 mg/kg
[9]
  IC50: 1 µg/mL

## C[n+]1ccc(COc2ccc(/C=N/NC(=N)N3CCCC3)cc2)cc1.Cc1ccc(S(=O)(=O)O)cc1.Cc1ccc(S(=O)(=O)[O-])cc1
Mus musculus [26]
  CD50: 424 mg/kg
[23]
  IC50: 13.6 µg/mL
[24]
  IC50: 9.3 µg/mL
Mus musculus [27]
  CD50: 0.8 mg/kg

## Cc1ccc(S(=O)(=O)O)cc1.Cc1ccc(S(=O)(=O)[O-])cc1.Cc1ccc2n(c1)cc(-c1ccc(/C=C/C=N/NC(=N)N)cc1)[n+]2C
Mus musculus [28]
  CD50: 106 mg/kg
Mus musculus [29]
  CD50: 424 mg/kg

## Br.C[n+]1cccc(COc2ccc(/C=N/NC(=N)N3CCCC3)cc2)c1.[Br-]
Mus musculus [26]
  CD50: 26 mg/kg
[23]
  IC50: 0.8 µg/mL
[24]
  IC50: 0.3 µg/mL
Mus musculus [27]
  CD50: 0.8 mg/kg

## Br.Cc1ccn2cc(-c3ccc(/C=N/NC(=N)N4CCCC4)cc3)[n+](C)c2c1.[Br-]
Mus musculus [30]
  CD50: 0.1 mg/kg
Mus musculus [31]
  CD50: 13 mg/kg

## Br.C[n+]1c(COc2ccc(/C=N/NC(=N)N3CCCC3)cc2)cn2ccccc21.[Br-]
Mus musculus [32]
  CD50: 0.8 mg/kg
Mus musculus [31]
  CD50: 26 mg/kg
